# Screening data (PubChem)
# Compounds with a hit are over-represented: about 3.5% of the library has one in this group of screens.
# Ecoli rRNA inh: inhibitors of bacterial rRNA selective over humanized ribosomes. E. coli WT GFP vs humanized-ribosome RFP mutants, fluorescence, 24 h; stronger effect = lower value; DMSO median 0, no signal -100. GFP signal change (wild-type ribosome), % (concentration not given with the values). 1.6% of 350,000 active;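 active = significant combined selectivity score with lowered wild-type GFP, culture density cut under 30%, mutant RFP and density less affected; inactive = any of these conditions unmet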
# ERAP1 HTS inh: ERAP1 (human) enzyme inhibition; 0.15% of 340,000 active; AID 652197; inhibition, % at 10.7 µM; Q9NZ08; recombinant ERAP1, Leu-AMC fluorescence, 60 min;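 active = mean replicate inhibition of at least 30%, or all replicates individually reaching that 30% level; inactive = mean below 30% and not every replicate reaching it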;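 note: 0% = neutral control wells and 100% = L-leucinethiol positive control wells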
# PGC1a acetyl inh: modulators of PGC1a acetylation | U2OS PGC1a acetylation, AlphaScreen anti-acetyl-lysine; with virally co-expressed GCN5 acetyltransferase | inhibition, % at 15.6 µM | 0.17% of 350,000 active | AID 651687;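 active = every replicate shows inhibition of at least 40%; inconclusive = mean inhibition at least 40% but some replicate below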;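 note: 0% = neutral control wells and 100% = positive control wells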
# Env fusion inh: inhibitors of HIV Env-mediated cell fusion; HeLa-JRFL Env/CEM21 cell fusion, luciferase; inhibition, % at 12.3 µM; 1.1% of 360,000 active; AID 651610;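 active = mean replicate inhibition score of at least 50 and every replicate individually at or above 50; inconclusive = only one of the two criteria met; inactive = mean below 50 and not all replicates reaching 50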;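 note: 0% = plate neutral controls and 100% = maraviroc near 300 nM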
# FGF22 binding: binders of recombinant human FGF22 by thermal shift | SYPRO orange fluorescence; percent of sucrose octasulfate shift, DMSO zero | 1.5% of 340,000 active | activity (Tm shift, normalised), % at 9.99 µM | AID 651658;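 active = mean Tm shift, scaled 0 neutral to 100 positive control, at about 1.3% or above, every replicate too, limit read from the data; inconclusive = no clear call, values can overlap the other calls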
# Cneo AK release: Cryptococcus neoformans lysis via adenylate kinase release. C. neoformans lysis, adenylate kinase release luminescence, 4 h; normalised: neutral wells 0, clomiphene wells 100. lysis activity, % at 15 µM. 0.2% of 360,000 active. AID 651654;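 active = mean lysis activity across replicates of at least 80%, whatever share of replicates individually reach that level; inactive = mean lysis activity below 80%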
#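 Material – Cryptococcus neoformans yeast cells · Quantity – 5 × 10^6 yeast cells/mL · Buffer or medium – YPD medium · Compound – single dose · Timing – 4 h static compound exposure, 37 °C, read 1 h post-reagent · Signal – adenylate kinase release luminescence · Read-out basis – lysis from increased AK signal · Benchmarks – Clomiphene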
# The depositor's hits bear a star; ? = inconclusive; / = no result shown; [ ] = remark or other dose.
SMILES,Ecoli rRNA inh,ERAP1 HTS inh,PGC1a acetyl inh,Env fusion inh,FGF22 binding,Cneo AK release
O=C(C[C@H]1CC[C@H]2[C@@H](COC[C@@H](O)CN2C(=O)c2ccc(F)cc2)O1)N1CCOCC1,5.6,-2.7,-0.4,/,-0.1,105.0*
CCOC(=O)/C=C1\Nc2ccccc2SC1=O,/,/,/,112.9*,/,-1.8
C[C@@H]1CCCCO[C@H](CN(C)C(=O)CCCN(C)C)[C@H](C)CN([C@H](C)CO)C(=O)c2cc(N(C)C)ccc2O1,0.6,/,6.1,-9.3[16.7 µM],/,/
Cc1ccc(NCc2nnc(SCC#N)o2)c(C)c1,/,/,6.4,/,/,0.2
CCOc1ccccc1OCCCCCc1c(C)n[nH]c1C,/,/,-19.3,-50.9,/,4.5
COC(=O)COc1ccc(S(=O)(=O)N2CCOCC2)cc1C,/,/,/,-5.3,/,/
NC(CCc1ccccc1)c1csc(NC(=O)Nc2cccc(C(F)(F)F)c2)n1 (stereo unspecified),-63.9,-2.4,-17.6,55.2*,0.4,-0.5
O=C1Nc2ccccc2N=C(c2ccc3c(c2)OCO3)C1N(CCc1ccccc1)C(=O)CSc1ncccn1 (stereo unspecified),-3.2,-1.2,-12.4,/,0.1,2.0
O=c1cc(O)c2sc(Nc3ccc(Cl)c(F)c3)nc2[nH]1,-11.4,-0.8,14.9,31.3,0.1,-3.3
CC1(C(=O)NCc2cccnc2)CCC(=O)N1CCc1ccccc1 (stereo unspecified),5.3,-7.7,-2.4,-41.6,-0.3,1.3
O=C(Cc1ccc(O)cc1)N/N=C/c1cccnc1,13.8,-3.5,3.8,-4.7,0.0,0.6
CCCN(C(=O)CSc1nnnn1C)C1CCS(=O)(=O)C1 (stereo unspecified),18.6,4.3,3.3,-0.9,42.9*,/
N#CCCN(C(=O)CSc1nc2ccccc2c(=O)[nH]1)c1ccc(F)cc1,5.2,0.9,4.3,81.0*,-0.3,-3.3
C[C@H]1CN([C@@H](C)CO)C(=O)c2cccc(NC(=O)Nc3ccccc3)c2O[C@@H]1CN(C)Cc1ccc(Cl)c(Cl)c1,-3.7,5.6,8.5,62.1*[16.7 µM],0.0,0.1
Cc1ccc(C(CCNC(C)c2cccs2)c2ccco2)cc1 (stereo unspecified),/,2.8,/,65.8*,-0.3,/
COc1ccccc1N1CCN(CC(=O)NCc2ccc(Cl)cc2)CC1,-0.8,-4.3,/,9.3,-0.2,-0.9
N/C(CSc1ccc(Cl)cc1)=N\NC(=O)c1ccncc1,-7.0,-3.2,-6.8,9.4,43.3*,/
Fc1ccc(-c2nc3c(-c4ccc(F)cc4)cnn3cc2CCN2CCOCC2)cc1,-11.4,2.0,4.1,4.6,42.9*,-2.0
COC(=O)c1ccc2nc(-c3ccccc3)c(Cc3ccc(C)cc3)n2c1,-27.1*,-0.5,/,-1.5,-0.5,/
C/C(=N\NC(=O)c1cccnc1)c1cc2ccccc2o1,13.1,-2.8,-5.7,-1.9,43.1*,/
CC(NCCC(Cc1ccccc1)c1ccco1)c1ccccc1 (stereo unspecified),-8.2,-4.1,2.9,13.9,0.0,4.7
Cc1cc(NC(=O)CN2C(=O)c3ccccc3S2(=O)=O)no1,11.6,32.1*,/,-12.9,-0.2,-4.3
CC1CCCN(C(=O)c2ccc(S(=O)(=O)N3CCC(c4nc5ccccc5s4)CC3)cc2)C1 (stereo unspecified),/,/,7.4,67.8*,/,-1.1
Cn1c(=O)c2c(nc(Sc3ncnn3CC(=O)NC(C)(C)C)n2C)n(C)c1=O,20.4,9.7,-7.4,-4.0,42.9*,-2.5
O=C(Cc1ccc(Cl)cc1Cl)OCC(=O)c1ccc[nH]1,/,/,3.9,-109.5,/,-2.0
SMILES,Ecoli rRNA inh,ERAP1 HTS inh,PGC1a acetyl inh,Env fusion inh,FGF22 binding,Cneo AK release
C[C@@H]1CN([C@@H](C)CO)C(=O)c2cc(NC(=O)CCCN(C)C)ccc2O[C@@H]1CN(C)Cc1ccc(-c2ccccc2)cc1,5.2,-1.5,-2.9,/,-0.1,7.2
CCCOc1ccc2oc(=O)c3c(c2c1)CCCN3C(=O)CN(C)Cc1ccccc1,/,/,-20.7,/,/,-0.3
CC[n+]1ccccc1/C=C1\Sc2ccc(C)cc2N1C,20.5,74.2*,/,29.3,-0.1,-0.7
CC(C)(C)CC(=O)NC(=S)NCCc1ccccc1,-49.4,1.5,-29.0,/,0.2,99.9*
CC(C)C[C@@H]1COc2cccc(N3CCCC3)c2S(=O)(=O)N1,-28.0*,-4.1,/,5.5,-0.2,/
CC(C)(C)SCCNC(=O)/C=C/c1ccccc1,4.8,1.7,3.1,-25.5,0.1,-0.2
Cc1cc(C)n(-c2cccc(CN(C)Cc3nc(-c4cnccn4)no3)c2)n1,12.3,0.8,/,11.9,43.8*,-0.9
Clc1cncc(Cl)c1N/N=C/c1ccncc1,-4.6,1.3,31.6,18.0,0.3,2.8
Cc1cc(C(=O)COC(=O)c2ccc[nH]c2=O)c(C)n1CCc1ccc(F)cc1,3.7,-10.2,2.1,7.6,42.6,/
C[C@@H]1CN([C@@H](C)CO)C(=O)Cc2cc(NC(=O)Nc3ccc4c(c3)OCO4)ccc2O[C@H]1CN(C)C(=O)Nc1cccc2ccccc12,-5.1,1.9,5.5,-5.3[16.7 µM],-0.1,-0.6
Cc1cnc(NC(=O)Cc2c[nH]c3ccccc23)s1,-22.4*,1.2,-3.1,/,0.1,4.3
COc1cc(CC(=O)OCC(=O)N2CCN(C(=O)c3ccco3)CC2)cc(OC)c1OC,-2.9,-1.1,2.5,/,0.0,2.9
O=C(CSc1nnc(-c2ccncc2)n1Cc1ccco1)c1ccc(Cl)cc1,-19.9*,1.5,/,/,/,8.3
C(=N\Nc1nc(N2CCCC2)nc(N2CCCC2)n1)/c1cccnc1,10.9,4.5,/,7.4,0.4,/
CC(C)Oc1cccc(C(=O)C2CCCN(C(=O)c3cc(C4CC4)[nH]n3)C2)c1 (stereo unspecified),-5.1,-0.8,4.4,5.1,0.0,8.2
COc1ccc(-c2c(C(=O)c3ccccc3)[nH]c(N)c2C(=O)NCc2ccccc2)cc1OC,-35.5*,1.0,/,-15.8,0.1,/
COc1ccc(C(=O)NCCNc2ccc([N+](=O)[O-])cc2)cc1,-17.5,6.8,/,16.8,67.2*,/
CNC(=O)COC(=O)c1cc(-c2ccccc2)nn1-c1ccccc1,-27.1*,-1.6,-9.5,-3.2,-0.1,0.5
O=C(CN1CCCc2ccccc21)N/N=C/c1ccc(O)cc1O,-14.6*,2.3,/,1.7,0.4,-0.4
O=c1c2c(-c3ccccc3)csc2ncn1/N=C/c1ccc(O)c([N+](=O)[O-])c1,11.3,2.0,/,8.3,44.1*,/
Cc1nc(N/N=C/c2cccc(F)c2)cc(N2CCOCC2)n1,-3.0,-5.3,-6.0,4.6,-0.1,-2.6
O=C(C1CCCC1)N1CCCCN2[C@H](CO)[C@H](c3ccc(-c4cccc(F)c4)cc3)[C@H]2C1,/,1.3,-4.3,/,0.0,1.7
CO/N=C/c1ccc(N2CCN(C(=O)c3cccc(C(F)(F)F)c3)CC2)c([N+](=O)[O-])c1,-18.8,4.3,-16.1,67.8*,/,/
C=CCCN([C@H](CO)Cc1ccccc1)S(=O)(=O)c1ccccc1Br,-52.0,/,-18.5,-14.9,0.1,-1.6
